Our source for the Activity values is ChEMBL document CHEMBL5154854, “Identification of a Vitamin-D Receptor Antagonist, MeTC7, which Inhibits the Growth of Xenograft and Transgenic Tumors In Vivo” (J Med Chem, 2022).

In the assay the target is T1, Vitamin D3 receptor (Homo sapiens) (UniProt P11473).
T1 sequence (whole entry): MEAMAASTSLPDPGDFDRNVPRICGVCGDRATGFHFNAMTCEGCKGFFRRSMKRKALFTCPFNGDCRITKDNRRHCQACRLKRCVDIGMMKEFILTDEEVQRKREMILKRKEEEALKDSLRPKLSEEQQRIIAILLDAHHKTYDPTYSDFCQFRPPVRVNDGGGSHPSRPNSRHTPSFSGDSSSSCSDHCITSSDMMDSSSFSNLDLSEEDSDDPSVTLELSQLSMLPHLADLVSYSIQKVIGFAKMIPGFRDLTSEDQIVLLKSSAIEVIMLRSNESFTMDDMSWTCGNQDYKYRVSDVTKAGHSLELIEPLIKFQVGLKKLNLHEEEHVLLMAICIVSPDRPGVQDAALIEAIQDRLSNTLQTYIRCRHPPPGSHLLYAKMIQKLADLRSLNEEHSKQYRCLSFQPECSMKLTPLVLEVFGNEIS
In words: Antagonist activity at VDR LBD (unknown origin) using Alexa Fluor 647-labeled SRC2-3 as substrate incubated for 2 hrs in presence of calcitriol by fluorescence polarization assay. The procedure, abridged:
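VDR-LBD (0.1 μM) with Alexa Fluor 647-labelled SRC2-3 (17.5 nM) and 10 nM 1,25(OH)2D3 in 25 mM PIPES, 50 mM NaCl, 0.01% NP-40, pH 6.75. Compounds were serially diluted 1:2 from 10 mM DMSO stocks and incubated 2 h. Polarization was read at 635/685 nm. Three independent experiments in quadruplicate; IC50 by variable-slope nonlinear regression.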
Background: Fluorescence polarisation rises when a labelled molecule tumbles more slowly, as on binding a larger partner.

Consider `CC(C)CCC[C@@H](C)[C@H]1CC[C@H]2C3=CC=C4C[C@@H](O)CC[C@]4(C)[C@H]3CC[C@]12C`, for which the Activity was more than 100 µM.
